We go through three compounds from ChEMBL document CHEMBL3132745, “Synthesis and Antimicrobial Activities of His(2-aryl)-Arg and Trp-His(2-aryl) Classes of Dipeptidomimetics” (Medchemcomm, 2014).

In brackets after ≈: the same amount, converted by molar mass. Activity calls are given as the source filed them. Where only a bound is given, the exact number is not on record here.

A word on the MFC: it is the smallest concentration meeting the test's criterion for killing the fungus. One may read the MIC as the lowest concentration found to suppress growth. Broadly, the IC50 is the concentration that gives 50% inhibition.

A short description of data set [1]: Selectivity index, ratio of cytotoxicity against human KB cells to IC50 for Cryptococcus neoformans ATCC 90113. In kind it is toxicity, cell-based. Conditions: read-out: Selectivity Index.
In a further data set the test system is KB. Kind of data set: Cytotoxicity against human KB cells assessed as cell viability after 48 hrs by neutral red uptake assay. In kind it is cell-based. In short, it runs like this:
(§1)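 Neutral red uptake assay on human cancer lines (SK-MEL, KB, BT-549, SK-OV-3) and noncancerous mammalian cells (VERO, LLC-PK1). Highest tested concentration was 10 µg/mL.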

Another data set deals with Vero. The experiment in a line: Cytotoxicity against african green monkey Vero cells assessed as cell viability after 48 hrs by neutral red uptake assay. In kind it is cell-based. Conditions: chlorocebus sabaeus. In short, it runs like this: as §1
Data set [2] is described as follows: Selectivity index, ratio of cytotoxicity against human BT549 cells to IC50 for Cryptococcus neoformans ATCC 90113. Format: toxicity, cell-based, BT-549. Conditions: read-out: Selectivity Index.
The next data set deals with Candida albicans. The experiment in a line: Antifungal activity against Candida albicans assessed as growth inhibition. In kind it is functional, organism-based.
A further data set deals with SK-OV-3. Kind of data set: Cytotoxicity against human SKOV3 cells assessed as cell viability after 48 hrs by neutral red uptake assay. Format: cell-based. Conditions: sk-ov-3, 48 h. An outline of the steps: as §1
For a further data set, the system named is Aspergillus fumigatus. The experiment in a line: Antifungal activity against Aspergillus fumigatus assessed as growth inhibition. Format: functional, organism-based.
Data set [3] can be described thus: Selectivity index, ratio of cytotoxicity against african green monkey Vero cells to IC50 for Cryptococcus neoformans ATCC 90113. In kind it is toxicity, cell-based. Particulars: read-out: Selectivity Index.
The next data set deals with Nakaseomyces glabratus. The experiment in a line: Antifungal activity against Candida glabrata assessed as growth inhibition. Format: functional, organism-based.
A further data set concerns Cryptococcus neoformans. Kind of data set: Antifungal activity against Cryptococcus neoformans ATCC 90113 assessed as growth inhibition after 70-74 hrs by CLSI method. Particulars: Cryptococcus neoformans, ATCC 90113; for IC50: read-out: IC50. In kind it is functional, organism-based.
Another data set concerns LLC-PK1. Kind of data set: Cytotoxicity against pig LLC-PK1 cells assessed as cell viability after 48 hrs by neutral red uptake assay. Particulars: llc-pk1, 48 h. In kind it is cell-based, Sus scrofa. In short, it runs like this:
as §1

A further data set relates to SK-MEL. Kind of data set: Cytotoxicity against human SK-MEL cells assessed as cell viability after 48 hrs by neutral red uptake assay. Format: cell-based. In short, it runs like this:
as §1

A short description of data set [4]: Selectivity index, ratio of cytotoxicity against pig LLC-PK1 cells to IC50 for Cryptococcus neoformans ATCC 90113. In kind it is toxicity, cell-based. Particulars: read-out: Selectivity Index.
Data set [5] can be described thus: Selectivity index, ratio of cytotoxicity against human SK-MEL cells to IC50 for Cryptococcus neoformans ATCC 90113. In kind it is toxicity, cell-based. Particulars: read-out: Selectivity Index.
The test system of another data set is BT-549. Kind of data set: Cytotoxicity against human BT549 cells assessed as cell viability after 48 hrs by neutral red uptake assay. Particulars: bt-549, 48 h. Format: cell-based. In short, it runs like this:
as §1

The nature of data set [6]: Selectivity index, ratio of cytotoxicity against human SKOV3 cells to IC50 for Cryptococcus neoformans ATCC 90113. Particulars: read-out: Selectivity Index. In kind it is toxicity, cell-based, SK-OV-3.
A further data set deals with Pichia kudriavzevii. Kind of data set: Antifungal activity against Candida krusei assessed as growth inhibition. Format: functional, organism-based.
The next data set relates to Escherichia coli. The experiment in a line: Antibacterial activity against Escherichia coli ATCC 35218 assessed as growth inhibition after 16-20 hrs by CLSI method. Format: functional, organism-based.

As for `N[C@@H](Cc1c[nH]c2ccccc12)C(=O)N[C@@H](Cc1c[nH]c(-c2ccccc2)n1)C(=O)NCc1ccccc1`, the selectivity ratio in data set [1], in data set [2], in [3], in [4], in data set [5] and in data set [6] was greater than 4.9 each time. Further, the Activity with KB, in the data set with Vero, with SK-OV-3, with LLC-PK1, in the data set on SK-MEL and with BT-549 was greater than 10 µg/mL in each case. The “growth inhibition (GI)” value with Candida albicans, in the data set on Aspergillus fumigatus, with Nakaseomyces glabratus, in the data set on Pichia kudriavzevii and in the data set on Escherichia coli was “inactive” throughout. Moreover, in the data set on Cryptococcus neoformans, the minimal fungicidal concentration (MFC) turned out to be 5 µg/mL (≈ 9.87 µM). The minimal inhibitory concentration (MIC) with Cryptococcus neoformans is 5 µg/mL (≈ 9.87 µM). Moreover, the IC50 with Cryptococcus neoformans came to 2.04 µg/mL (≈ 4.03 µM).
Consider `COc1ccc(-c2nc(C[C@H](NC(=O)OC(C)(C)C)C(=O)N[C@@H](CCCNC(=N)N)C(=O)NCc3ccccc3)c[nH]2)cc1`, for which the selectivity ratio in data set [1], in data set [2], in [3], in data set [4], in [5] and in data set [6] was greater than 1.7 in each case. For the same compound, the Activity in the data set with KB, in the data set with Vero, in the data set on SK-OV-3, in the data set with LLC-PK1, in the data set with SK-MEL and with BT-549 was greater than 10 µg/mL in each case. Moreover, the “growth inhibition (GI)” value in the data set on Candida albicans, with Aspergillus fumigatus, with Nakaseomyces glabratus, in the data set with Pichia kudriavzevii and in the data set with Escherichia coli was “inactive” in each case. In addition, the MFC in the data set on Cryptococcus neoformans came out at 10 µg/mL (≈ 16.5 µM). The minimum inhibitory concentration (MIC) in the data set on Cryptococcus neoformans was determined as 10 µg/mL (≈ 16.5 µM). Further, the IC50 with Cryptococcus neoformans was 5.77 µg/mL (≈ 9.51 µM).
As to `COC(=O)[C@H](CCCNC(=N)N)NC(=O)[C@@H](N)Cc1c[nH]c(-c2cccc3ccccc23)n1`, the selectivity ratio in data set [1], in data set [2], in [3], in data set [4], in [5] and in data set [6] was greater than 7.3 throughout. For the same compound, the Activity with KB, with Vero, in the data set on SK-OV-3, with LLC-PK1, with SK-MEL and with BT-549 was greater than 10 µg/mL each time. For the same compound, the “growth inhibition (GI)” value with Candida albicans, in the data set on Aspergillus fumigatus, in the data set with Nakaseomyces glabratus, with Pichia kudriavzevii and in the data set on Escherichia coli was “inactive” each time. In addition, the minimal fungicidal concentration (MFC) with Cryptococcus neoformans was 2.5 µg/mL (≈ 5.54 µM). For the same compound, the MIC in the data set with Cryptococcus neoformans amounted to 2.5 µg/mL (≈ 5.54 µM). In addition, the concentration for half-maximal inhibition (IC50) with Cryptococcus neoformans turned out to be 1.38 µg/mL (≈ 3.06 µM).
